Measured values of several laboratories.
Each line is one published result; the experiments were not run side by side.
HTR2A: 5-hydroxytryptamine receptor 2A (HTR2A, Homo sapiens, UniProt P28223)
SRD5A1: 3-oxo-5-alpha-steroid 4-dehydrogenase 1 (SRD5A1, Homo sapiens, UniProt P18405)
CNR1: Cannabinoid receptor 1 (CNR1, Homo sapiens, UniProt P21554)

COc1cc2c3c(c1OC)-c1c(OC)ccc(NC(C)=O)c1CC3N(C)CC2 (stereo not shown)
inhibition (HTR2A; ligand displacement, radioligand; 10 µM): 9%

COc1cc(C=CC(=O)O)ccc1OC(C)=O
inhibition (SRD5A1; enzyme activity in cells, inhibitor; HaCaT; 50 µM): 18.6%

C#Cc1cc(-c2cc(Nc3nc(N[C@@H](C)c4ccc(F)cn4)ncc3Cl)n[nH]2)ccc1C=O
inhibition (Cytoplasmic tyrosine-protein kinase BMX (BMX, Homo sapiens, UniProt P51813); enzyme activity, inhibitor; 0.2 µM): 70.8%

Cc1cc(F)cc2c(CCC(=O)N[C@@H]3C(=O)NC[C@H]3O)c(-c3ccc(F)cc3)[nH]c12
inhibition (Endothelin-1 receptor (EDNRA, Homo sapiens, UniProt P25101); cell-free assay; 10 µM): -19%

Cc1cc(O)c(-c2ccc([C@@H](C)CN(C)C)cc2)c2c1[nH]c(=O)c1sccc12
inhibition (Serine/threonine-protein kinase A-Raf (ARAF, Homo sapiens, UniProt P10398); enzyme activity, inhibitor; 0.1 µM, lysate): -26%

NC/C(=C\F)COc1cccc(Cn2c(=S)[nH]c(=O)c3[nH]cnc32)c1
inhibition (CNR1; ligand displacement, radioligand; 10 µM): < 50%

COC(=O)C=Cc1ccc(OC(C)=O)c(OC)c1
inhibition (SRD5A1; enzyme activity in cells, inhibitor; HaCaT; 50 µM): 26.4%

CCN1/C(=C/C(C)=O)Sc2ccc(F)cc21
inhibition (CNR1; ligand displacement, radioligand; 10 µM): 0%

CC(=O)Oc1ccc(C=CC(=O)O)cc1OC(C)=O
inhibition (SRD5A1; enzyme activity in cells, inhibitor; HaCaT; 50 µM): 12.2%

COc1cc2c3c(c1OC)-c1c(OC)ccc(-c4ccc(C#N)cc4)c1CC3N(C)CC2 (stereo not shown)
inhibition (HTR2A; ligand displacement, radioligand; 10 µM): 34%
